What was measured:
Type in all cases: functional
[1] = Cytotoxicity against human Hs 578T cells assessed as cell growth at 0.001 uM after 48 hrs by sulforhodamine B assay; conditions: read-out: Activity
[2] = system: SF-295; experiment: Growth inhibition of human SF295 cells after 48 hrs by sulforhodamine B assay; conditions: SF-295, 48 h; for CC50: read-out: LC50 (the source's name)
How it was run: (§1)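 NCI 60-cell screen, five-dose mode. Cells grown in RPMI 1640 with 5% FBS and 2 mM L-glutamine and plated at 5000-40,000 cells/well according to doubling time. After 24 h preincubation, a Tz plate was TCA-fixed. Five concentrations (10-fold or 1/2 log dilutions) were applied for 48 h at 37 °C. SRB staining read at 515 nm. IC50 taken from [(Ti-Tz)/(C-Tz)]×100 = 50.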

[3] = system: TK-10; experiment: Cytotoxicity against human TK10 cells assessed as cell growth at 0.001 uM after 48 hrs by sulforhodamine B assay; conditions: TK-10, 48 h, read-out: Activity
[4] = system: SF-295; experiment: Cytotoxicity against human SF295 cells assessed as cell growth at 0.001 uM after 48 hrs by sulforhodamine B assay; conditions: SF-295, 48 h, read-out: Activity
[5] = Cytotoxicity against human Hs 578T cells assessed as cell growth at 0.01 uM after 48 hrs by sulforhodamine B assay; conditions: read-out: Activity
[6] = system: MDA-MB-231; experiment: Cytotoxicity against human MDA-MB-231 cells assessed as cell growth at 0.001 uM after 48 hrs by sulforhodamine B assay; conditions: MDA-MB-231, 48 h, read-out: Activity
[7] = system: HOP-62; experiment: Cytotoxicity against human HOP62 cells assessed as cell growth at 1 uM after 48 hrs by sulforhodamine B assay; conditions: HOP-62, 48 h, read-out: Activity
[8] = system: HL-60(TB); experiment: Growth inhibition of human HL-60(TB) cells after 48 hrs by sulforhodamine B assay; conditions: HL-60, 48 h
How it was run: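 NCI 60-cell SRB screen. Cells in RPMI 1640 with 5% FBS and 2 mM L-glutamine are preincubated 24 h, then exposed to five concentrations (10-fold or 1/2-log dilutions from DMSO stock) for 48 h at 37 °C. Suspension cells are fixed with 80% TCA (final 16%), and A515 is read. IC50 is taken as the concentration where [(Ti−Tz)/(C−Tz)]×100 = 50, i.e. 50% reduction in net protein increase.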

[9] = system: RXF 393; experiment: Cytotoxicity against human RXF393 cells assessed as cell growth at 10 uM; conditions: read-out: Activity
How it was run: (§2)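 NCI-60 screen: cells grown in RPMI 1640 with 5% FBS and 2 mM L-glutamine, plated at 5000–40,000 cells/well according to doubling time, and preincubated 24 h at 37 °C, 5% CO2. The single 10 µM dose (DMSO stock) was added, then incubated 48 h. Cells were TCA-fixed and stained with 0.4% SRB, read at 515 nm, and growth % calculated against time-zero and control plates.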

[10] = system: SW-620; experiment: Cytotoxicity against human SW620 cells assessed as cell growth at 0.001 uM after 48 hrs by sulforhodamine B assay; conditions: SW-620, 48 h, read-out: Activity
[11] = system: SN12C; experiment: Cytotoxicity against human SN12C cells assessed as cell growth at 1 uM after 48 hrs by sulforhodamine B assay; conditions: read-out: Activity
[12] = system: M14; experiment: Cytotoxicity against human M14 cells assessed as cell growth at 0.001 uM after 48 hrs by sulforhodamine B assay; conditions: M14, 48 h, read-out: Activity
[13] = system: SF-268; experiment: Growth inhibition of human SF268 cells after 48 hrs by sulforhodamine B assay; conditions: SF-268, 48 h; for CC50: read-out: LC50 (the source's name); how it was run: as §1
[14] = system: SN12C; experiment: Cytotoxicity against human SN12C cells assessed as cell growth at 10 uM; conditions: read-out: Activity; how it was run: as §2
[15] = system: CAKI-1; experiment: Growth inhibition of human Caki1 cells after 48 hrs by sulforhodamine B assay; conditions: CAKI-1, 48 h; for CC50: read-out: LC50 (the source's name)
How it was run: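 NCI five-dose SRB assay in RPMI 1640 with 5% FBS and 2 mM L-glutamine. Cells were preincubated 24 h, then exposed 48 h at 37 °C to five concentrations (10-fold or half-log serial dilutions from DMSO stocks). TCA fixation, SRB staining, and absorbance at 515 nm followed. IC50 was taken where [(Ti−Tz)/(C−Tz)]×100 = 50, with Tz as time-zero cell density.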

[16] = system: T47D; experiment: Cytotoxicity against human T47D cells assessed as cell growth at 10 uM after 48 hrs by sulforhodamine B assay; conditions: read-out: Activity
[17] = system: HCT-15; experiment: Cytotoxicity against human HCT15 cells assessed as cell growth at 10 uM; conditions: read-out: Activity
How it was run: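 Single-dose NCI-60 screen at 10 µM. Cells were grown in RPMI 1640 with 5% FBS and 2 mM L-glutamine, then treated for 48 h at 37 °C. Protein was measured by SRB staining with absorbance at 515 nm. Percentage growth was recorded, and inhibition percentage was calculated as 100 minus growth percentage.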

[18] = system: HCT-15; experiment: Cytotoxicity against human HCT15 cells assessed as cell growth at 100 nM after 48 hrs by sulforhodamine B assay; conditions: HCT-15, 48 h, read-out: Activity
[19] = system: NCI-H23; experiment: Cytotoxicity against human NCI-H23 cells assessed as cell growth at 0.001 uM after 48 hrs by sulforhodamine B assay; conditions: NCI-H23, 48 h, read-out: Activity
[20] = system: NCI/ADR-RES; experiment: Cytotoxicity against human NCI/ADR-RES cells assessed as cell growth at 0.01 uM after 48 hrs by sulforhodamine B assay; conditions: read-out: Activity
[21] = system: K562; experiment: Growth inhibition of human K562 cells after 48 hrs by sulforhodamine B assay; conditions: K562, 48 h; how it was run: as §1
[22] = system: SN12C; experiment: Cytotoxicity against human SN12C cells assessed as cell growth at 0.001 uM after 48 hrs by sulforhodamine B assay; conditions: read-out: Activity
[23] = system: NCI-H226; experiment: Cytotoxicity against human NCI-H226 cells assessed as cell growth at 0.001 uM after 48 hrs by sulforhodamine B assay; conditions: NCI-H226, 48 h, read-out: Activity
[24] = system: UACC-257; experiment: Cytotoxicity against human UACC257 cells assessed as cell growth at 100 nM after 48 hrs by sulforhodamine B assay; conditions: UACC-257, 48 h, read-out: Activity
[25] = system: TK-10; experiment: Growth inhibition of human TK10 cells after 48 hrs by sulforhodamine B assay; conditions: TK-10, 48 h; for CC50: read-out: LC50 (the source's name); how it was run: as §1
[26] = system: SK-MEL-2; experiment: Growth inhibition of human SK-MEL-2 cells after 48 hrs by sulforhodamine B assay; conditions: SK-MEL-2, 48 h; for CC50: read-out: LC50 (the source's name); how it was run: as §1

Row | Structure (SMILES) | growth at 0.001 µM [1] [%] | GI50 [2] [µM] | TGI [2] [µM] | CC50 [2] [µM] | growth at 0.001 µM [3] [%] | growth at 0.001 µM [4] [%] | growth at 0.01 µM [5] [%] | growth at 0.001 µM [6] [%] | growth at 1 µM [7] [%] | GI50 [8] [µM] | LC50 [8] [µM] | TGI [8] [µM] | growth at 10 µM [9] [%] | growth at 0.001 µM [10] [%] | growth at 1 µM [11] [%] | growth at 0.001 µM [12] [%] | GI50 [13] [µM] | TGI [13] [µM] | CC50 [13] [µM] | growth at 10 µM [14] [%] | also measured
1 | COc1cc(C)cc(-c2c(-c3ccnc(-c4ccc(N(C)C)cc4)c3)cnn2CC#N)c1 | 88 | 0.0529 | 0.315 | > 100 | 99 | 83 | 58 | 101 | 31 | 0.105 | > 100 | 0.465 | 23.3 | 105 | 18 | 95 | 0.302 | > 100 | > 100 | 29.4 | GI50 [15]: 0.0369 µM; TGI [15]: 0.0893 µM; CC50 [15]: > 100 µM; growth at 10 µM [16]: 6%; growth at 10 µM [17]: 8.33%; growth at 0.1 µM [18]: 14%; growth at 0.001 µM [19]: 86%; growth at 0.01 µM [20]: 80%; GI50 [21]: 0.0584 µM; LC50 (50% net cell kill) [21]: > 100 µM; TGI [21]: 3.82 µM; growth at 0.001 µM [22]: 97%; growth at 0.001 µM [23]: 95%; growth at 0.1 µM [24]: 41%; GI50 [25]: 0.636 µM; TGI [25]: > 100 µM; CC50 [25]: > 100 µM; GI50 [26]: 0.204 µM; TGI [26]: > 100 µM; CC50 [26]: > 100 µM
2 | COc1cc(C)cc(-c2nn(CC#N)cc2-c2ccc(-c3cccc(C(C)=O)c3)nc2)c1 | 84 | 2.63 | > 100 | > 100 | 99 | 99 | 100 | 102 | 16 | 1.78 | > 100 | 15.1 | -51 | 96 | 39 | 94 | 4.07 | 81.4 | > 100 | 40.2 | GI50 [15]: 1.91 µM; TGI [15]: 10.5 µM; CC50 [15]: > 100 µM; growth at 10 µM [16]: -29%; growth at 10 µM [17]: 23.4%; growth at 0.1 µM [18]: 69%; growth at 0.001 µM [19]: 94%; growth at 0.01 µM [20]: 91%; GI50 [21]: 0.365 µM; LC50 (50% net cell kill) [21]: > 100 µM; TGI [21]: > 100 µM; growth at 0.001 µM [22]: 92%; growth at 0.001 µM [23]: 95%; growth at 0.1 µM [24]: 70%; GI50 [25]: 3.28 µM; TGI [25]: 11.5 µM; CC50 [25]: > 100 µM; GI50 [26]: 3.73 µM; TGI [26]: 41.3 µM; CC50 [26]: > 100 µM
3 | Cc1cc(O)cc(-c2nn(CC#N)cc2-c2ccnc(-c3ccc(N(C)C)cc3)c2)c1 | 98 | 2.18 | 8.71 | 84.1 | 105 | 93 | 95 | 99 | 13 | 3.14 | > 100 | 12.9 | 64.7 | 99 | 26 | 96 | 3.55 | 16.9 | 77.9 | 51.2 | GI50 [15]: 2.89 µM; TGI [15]: 16.4 µM; CC50 [15]: > 100 µM; growth at 10 µM [16]: -44%; growth at 10 µM [17]: 22.9%; growth at 0.1 µM [18]: 90%; growth at 0.001 µM [19]: 94%; growth at 0.01 µM [20]: 96%; GI50 [21]: 2.55 µM; LC50 (50% net cell kill) [21]: > 100 µM; TGI [21]: 32.8 µM; growth at 0.001 µM [22]: 97%; growth at 0.001 µM [23]: 100%; growth at 0.1 µM [24]: 83%; GI50 [25]: 8.4 µM; TGI [25]: 57.8 µM; CC50 [25]: > 100 µM; GI50 [26]: 4.15 µM; TGI [26]: 15.8 µM; CC50 [26]: > 100 µM

From ChEMBL document CHEMBL1165950, “Design and synthesis of new potent anticancer pyrazoles with high FLT3 kinase inhibitory selectivity” (Bioorg Med Chem, 2010)
